Results: ChEMBL document CHEMBL2331350, “Conjugation to 4-aminoquinoline improves the anti-trypanosomal activity of Deferiprone-type iron chelators” (Bioorg Med Chem, 2013)
Activity calls are given as the source filed them. The calls are words filed in the database; no cut-off is given here.

Legend:
Trypanosoma cruzi [1] = assay: Antitrypanosomal activity against Trypanosoma cruzi trypomastigotes after 24 hrs by MTT assay; assay type: functional
Summary of the method: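 T. cruzi trypomastigotes counted by hemocytometer, seeded at 1 × 10⁶ per well; compounds up to 100 µM for 24 h at 37 °C, 5% CO2. Viability from MTT conversion to formazan. Benznidazole positive control; GI50 with 95% CI.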

Trypanosoma brucei [2] = assay: Antitrypanosomal activity against Trypanosoma brucei TC211 after 24 hrs by alamar blue assay; assay type: functional; conditions: TC211, 24 h
Summary of the method: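 Bloodstream T. brucei TC211 in Baltz medium with 16.7% heat-inactivated FBS, seeded at 10⁴ cells/mL with compounds in DMSO (final 0.5%; DMSO-only controls). Alamar Blue added after 24 h, then 48 h incubation; absorbance 570 nm, reference 630 nm. Melarsoprol positive control; GI50 with 95% CI.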

Leishmania infantum [3] = assay: Antileishmanial activity against Leishmania infantum MHOM/BR/1972/LD intracellular amastigotes at 60 uM after 120 hrs by light microscopy
[4] = Selectivity index, ratio of GI50 for human HL60 cells to GI50 for Leishmania infantum MHOM/BR/1972/LD promastigotes; assay type: toxicity, cell-based, HL-60; conditions: read-out: RatioGI50
[5] = Lipophilicity, log P of the compound; assay type: physicochemical; conditions: octanol/water
[6] = Selectivity index, ratio of GI50 for human HL60 cells to GI50 for Trypanosoma brucei TC211; assay type: toxicity, cell-based, HL-60; conditions: read-out: RatioGI50
Trypanosoma brucei [7] = assay: Antitrypanosomal activity against Trypanosoma brucei TC211 after 24 hrs by alamar blue assay relative to Chloroquine; assay type: functional
[8] = Cytotoxicity against human HL60 cells by alamar blue assay; assay type: cell-based, HL-60
Summary of the method: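 HL-60 cells in RPMI 1640 with 2 mM L-glutamine and 16.7% FBS at 37 °C, 5% CO2, seeded at 10⁵ cells/mL. Viability with Alamar Blue read as in the T. brucei assay (570 nm, reference 630 nm); GI50.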

[9] = Selectivity index, ratio of GI50 for human K562 cells to GI50 for Plasmodium falciparum ITG2G1; assay type: toxicity, cell-based; conditions: read-out: RatioGI50
Trypanosoma cruzi [10] = assay: Antitrypanosomal activity against Trypanosoma cruzi trypomastigotes after 24 hrs by MTT assay relative to Deferiprone; assay type: functional
[11] = Selectivity index, ratio of GI50 for human HL60 cells to GI50 for Trypanosoma cruzi trypomastigotes; assay type: toxicity, cell-based, HL-60; conditions: read-out: RatioGI50
Leishmania infantum [12] = assay: Antileishmanial activity against Leishmania infantum MHOM/BR/1972/LD promastigotes after 48 hrs by MTT assay; assay type: functional
Plasmodium falciparum = assay: Antimalarial activity against Plasmodium falciparum ITG2G1; assay type: functional
[13] = Cytotoxicity against human K562 cells; assay type: cell-based
Trypanosoma brucei [14] = assay: Antitrypanosomal activity against Trypanosoma brucei TC211 after 24 hrs by alamar blue assay relative to Deferiprone; assay type: functional
Trypanosoma cruzi [15] = assay: Antitrypanosomal activity against Trypanosoma cruzi trypomastigotes after 24 hrs by MTT assay relative to Chloroquine; assay type: functional
Trypanosoma brucei [16] = assay: Iron cheating activity in Trypanosoma brucei bloodstream forms assessed as increase in fluorescein-labeled transferrin at 25 uM in presence of 16.7% heat inactivated FBS after 24 hrs by flow cytometry relative to untreated control; assay type: functional
Summary of the method: (§1)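 Bloodstream T. brucei (5 × 10⁵/mL) exposed 24 h in Baltz medium/16.7% heat-inactivated FBS to 50 µM chelator, 25 µM DFO or DMSO control. Washed cells then given 50 µg/mL fluorescein-transferrin in Baltz/2% BSA for 2 h, washed, fixed in 2% formaldehyde/0.05% glutaraldehyde, analysed by flow cytometry.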

[17] = Iron cheating activity assessed as pFe3+ value at pH 7.45 by spectrophotometry; assay type: functional
Summary of the method: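 Automated spectrophotometric titration at 25 °C, 0.1 M KCl, pH 2–12 in 0.1-unit steps, 5 min equilibration for stability constants, 50 mm cuvette; […], total iron 1 mM; data fitted with pHab; pFe³⁺ defined at 10⁻⁶ M metal and 10⁻⁵ M ligand.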

Trypanosoma brucei [18] = assay: Antitrypanosomal activity against Trypanosoma brucei TC211 after 24 hrs in presence of FeCl3 by alamar blue assay; assay type: functional, organism-based
Trypanosoma brucei [19] = assay: Iron cheating activity in Trypanosoma brucei bloodstream forms assessed as increase in fluorescein-labeled transferrin at 50 uM in presence of 16.7% heat inactivated FBS after 24 hrs by flow cytometry relative to untreated control; assay type: functional; summary of the method: as §1

Compound `O=C(Cn1ccnc1[N+](=O)[O-])NCc1ccccc1` [BENZNIDAZOLE] has a GI50 (Trypanosoma cruzi [1]) of 441 µM.
For `Cc1c(O)c(=O)ccn1CCCCNc1ccnc2cc(Cl)ccc12`, the GI50 (Trypanosoma brucei [2]) was 3.8 µM, the Activity (Leishmania infantum [3]) was “inactive” and the selectivity ratio [4] was 2. It also gave a logP [5] of 1.4, a selectivity ratio [6] of 13 and a Ratio (Trypanosoma brucei [7]) of 4. It also gave a GI50 [8] of 50.3 µM, a GI50 (Trypanosoma cruzi [1]) of 6.5 µM and a selectivity ratio [9] of 16. The Ratio (Trypanosoma cruzi [10]) was greater than 15, the selectivity ratio [11] was 8 and the GI50 (Leishmania infantum [12]) was 27.1 µM. It also gave a GI50 (Plasmodium falciparum) of 2.4 µM, a GI50 [13] of 38.2 µM and a Ratio (Trypanosoma brucei [14]) greater than 25. The Ratio (Trypanosoma cruzi [15]) was 4.
In the case of `CC(=O)N(O)CCCCCNC(=O)CCC(=O)N(O)CCCCCNC(=O)CCC(=O)N(O)CCCCCN` [DEFEROXAMINE], the GI50 (Trypanosoma brucei [2]) is reported as 2.9 µM, the “fold change (FC)” value (Trypanosoma brucei [16]) is reported as 2 and the Activity [17] is reported as 26.6. For the same compound, the GI50 [8] was 18.4 µM, the GI50 (Leishmania infantum [12]) was 150 µM and the GI50 (Plasmodium falciparum) was 28 µM. The GI50 [13] was 33.1 µM.
For `CCCCCCCCn1ccc(=O)c(O)c1C`, the GI50 (Trypanosoma brucei [2]) was 3.6 µM, the selectivity ratio [4] was 4 and the selectivity ratio [6] was 3. It also gave a GI50 [8] of 11.2 µM, a GI50 (Trypanosoma cruzi [1]) of 3 µM and a selectivity ratio [11] of 4. For the same compound, the GI50 (Leishmania infantum [12]) was 3.2 µM.
In the case of `Cc1c(O)c(=O)ccn1C` [DEFERIPRONE], the GI50 (Trypanosoma brucei [2]) is reported as greater than 100 µM, the Activity [17] is reported as 19.3 and the GI50 [8] is reported as greater than 100 µM. The GI50 (Trypanosoma cruzi [1]) was greater than 100 µM, the GI50 (Leishmania infantum [12]) was greater than 100 µM and the GI50 (Plasmodium falciparum) was 67 µM.
For `Nc1nc(N)nc(Nc2ccc([As]3SCC(CO)S3)cc2)n1` (configuration not stated) [MELARSOPROL], the GI50 (Trypanosoma brucei [2]) was 0.0038 µM.
`C[C@@H]1[C@H](O)[C@@H](C)/C=C/C=C/C=C/C=C/C=C/C=C/C=C/[C@H](O[C@@H]2O[C@H](C)[C@@H](O)[C@H](N)[C@@H]2O)C[C@@H]2O[C@](O)(C[C@@H](O)C[C@@H](O)[C@H](O)CC[C@@H](O)C[C@@H](O)CC(=O)O[C@H]1C)C[C@H](O)[C@H]2C(=O)O` [AMPHOTERICIN B] showed a GI50 (Leishmania infantum [12]) of 0.17 µM.
`Cc1c(O)c(=O)ccn1CCN` showed a GI50 (Trypanosoma brucei [2]) greater than 100 µM, a GI50 [8] of 111 µM and a GI50 (Trypanosoma cruzi [1]) greater than 100 µM. The GI50 (Leishmania infantum [12]) was greater than 100 µM.
For `Cc1c(O)c(=O)ccn1CCCNc1ccnc2cc(Cl)ccc12`, the logP [5] was 1.32.
`Cc1c(O)c(=O)ccn1CCNc1ccnc2cc(Cl)ccc12` showed a logP [5] of 1.08, a selectivity ratio [9] of 26 and a GI50 (Plasmodium falciparum) of 7 µM. The GI50 [13] was 182 µM.
In the case of `NCCCCNc1ccnc2cc(Cl)ccc12`, the GI50 (Trypanosoma brucei [2]) is reported as 15.8 µM, the GI50 [8] is reported as greater than 100 µM and the GI50 (Trypanosoma cruzi [1]) is reported as 46.3 µM. For the same compound, the GI50 (Leishmania infantum [12]) was 42.4 µM.
Compound `Cc1c(O)c(=O)ccn1CCCCNc1ccnc2ccccc12` has a GI50 (Trypanosoma brucei [2]) of 7.6 µM, a logP [5] of 1.25 and a selectivity ratio [6] greater than 13. For the same compound, the GI50 [8] was greater than 100 µM, the Activity (Trypanosoma brucei [18]) was “inactive” and the GI50 (Trypanosoma cruzi [1]) was greater than 100 µM. It also gave a selectivity ratio [9] of 17, a GI50 (Leishmania infantum [12]) greater than 100 µM and a GI50 (Plasmodium falciparum) of 1.6 µM. The GI50 [13] was 27.1 µM and the “fold change (FC)” value (Trypanosoma brucei [19]) was 1.6.
`CCN(CC)CCCC(C)Nc1ccnc2cc(Cl)ccc12` (configuration not stated) [CHLOROQUINE] showed a GI50 (Trypanosoma brucei [2]) of 15.6 µM, a GI50 (Trypanosoma cruzi [1]) of 22.2 µM and a GI50 (Leishmania infantum [12]) of 3.7 µM.
For `Cc1cc(NCCCCn2ccc(=O)c(O)c2C)c2ccccc2n1`, the Activity [17] was 21.1, the logP [5] was -0.48 and the selectivity ratio [9] was 23. For the same compound, the GI50 (Plasmodium falciparum) was 9 µM and the GI50 [13] was 204 µM.
`CCCCCCCCCCn1ccc(=O)c(O)c1C` showed a GI50 (Trypanosoma brucei [2]) of 1.4 µM, a selectivity ratio [4] of 9 and a selectivity ratio [6] of 5. It also gave a GI50 [8] of 6.3 µM, a GI50 (Trypanosoma cruzi [1]) of 0.8 µM and a selectivity ratio [11] of 8. It also gave a GI50 (Leishmania infantum [12]) of 0.7 µM.
For `Cc1cc(NC(=O)CCCn2ccc(=O)c(O)c2C)c2ccccc2n1`, the logP [5] was 1.28, the selectivity ratio [9] was 21 and the GI50 (Plasmodium falciparum) was 6 µM. For the same compound, the GI50 [13] was 128 µM.
